Values after ≈ are worked out from the molar mass of the structure shown. Where a SMILES comes first, the peptide text is derived from it. Bridges are numbered along the chain shown (N, C = ends). [ ]: non-standard residue; d: D form. The star is where a group is joined. Isonicotinoyl(2-Ph) = O=C(c1ccnc(-c2ccccc2)c1)*; X8 = N#Cc1cc(C(=O)*)ccc1-c1ccccc1; Dab = NCC[C@H](N)C(=O)O; Dap = NC[C@H](N)C(=O)O
Legend:
[1] = test system: Pseudomonas aeruginosa; experiment: Antibacterial activity against polymyxin-resistant Pseudomonas aeruginosa clinical isolate 1646 assessed as growth inhibition by broth microdilution method; format: functional
Outline: (§1)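 Test strain PA-1646 is a P. aeruginosa isolate with a mutated PmrAB two-component system. The system is constitutively active, so the modified lipid A moiety is constantly expressed on the cell surface, giving a polymyxin-resistant phenotype.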

[2] = test system: Canis familiaris; experiment: fAUC in beagle dog at 5 mg/kg, iv bid administered as bolus dose for 7 days measured at 1 to 7 days; format: ADME, organism-based, Canis lupus familiaris; design: dose 5 mg/kg, route intravenous; conditions: in vivo
[3] = test system: Canis familiaris; experiment: Ratio of compound fAUC in beagle dog at 11 mg/kg, iv bid for 7 days to polymyxin B fAUC in beagle dog at 6 mg/kg, iv bid for 7 days; format: ADME, organism-based, Canis lupus familiaris; conditions: in vivo, 168 h
[4] = test system: Escherichia coli; experiment: Antibacterial activity against polymyxin-sensitive Escherichia coli isolate 1 assessed as growth inhibition by broth microdilution method; format: functional
[5] = test system: Mus musculus; experiment: fAUC in ICR mouse neutropenic infection model at 12.5 to 75 mg/kg, sc; format: ADME, organism-based; design: dose 12.5-75 mg/kg, route subcutaneous; conditions: in vivo
Outline: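 Infected neutropenic female ICR mice (~25 g; cyclophosphamide 150 and 100 mg/kg IP at 4 and 1 days before inoculation) received single SC doses of 12.5–75 mg/kg. Six mice per time point were sampled by cardiac puncture at eight times over 12 h, and plasma was assayed by LC-MS.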

[6] = test system: Rattus norvegicus; experiment: fAUC in Wistar Han rat at 4 mg/kg, iv bid administered as bolus dose for 7 days measured at 1 to 7 days; format: ADME, organism-based; design: dose 4 mg/kg, route intravenous; conditions: in vivo
[7] = test system: Klebsiella pneumoniae; experiment: Antibacterial activity against polymyxin-sensitive ESBL-positive Klebsiella pneumoniae clinical isolate 3700 assessed as growth inhibition by broth microdilution method; format: functional
[8] = test system: Canis familiaris; experiment: fAUC in beagle dog at 11 mg/kg, iv bid administered as bolus dose for 7 days measured at 1 to 7 days; format: ADME, organism-based, Canis lupus familiaris; design: dose 11 mg/kg, route intravenous; conditions: in vivo
[9] = test system: Pseudomonas aeruginosa; experiment: Antibacterial activity against Pseudomonas aeruginosa 1402 assessed as growth inhibition by broth microdilution method; format: functional
Outline: (§2)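 CLSI broth microdilution MIC against P. aeruginosa 1401 (PA01) and 1402 (UC12120), the two strains used in the mouse thigh model.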

[10] = Cytotoxicity against human RPTEC after 24 hrs by LDH assay; format: cell-based; conditions: RPTEC cells, read-out: TC50
Outline: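 Primary human renal proximal tubule epithelial cells in REGM (EGF, hydrocortisone, epinephrine, insulin, T3, transferrin, gentamycin/amphotericin-B, FBS). After 72 h of growth at 37 °C, 5% CO2, cells were exposed for 24 h to aqueous compound at 100, 67, 44, 30, 20 and 13 μM. LDH release into the supernatant was measured by kit and TC50 (μM) derived, with PMB and PMBN as controls.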

[11] = test system: Canis familiaris; experiment: Nephrotoxicity in beagle dog assessed as incidence of necrotic kidney lesions at 5 to 20 mg/kg, iv bid administered as bolus dose for 7 days measured at 1 to 7 days by microscopic analysis; format: toxicity, organism-based, Canis lupus familiaris; design: route intravenous; conditions: in vivo
Outline: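 Male and female Beagle dogs, 5–11 kg, received IV bolus twice daily (≥6 h apart) for 7 days at 0 (0.9% saline), 5, 11 or 20 mg/kg/day. Necropsy was the day after the last dose. Kidney proximal tubules were examined microscopically for degeneration/regeneration and graded in severity. Incidence is given as animals with lesions over animals tested.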

[12] = test system: Pseudomonas aeruginosa; experiment: Bactericidal activity against polymyxin-resistant Pseudomonas aeruginosa clinical isolate 1646; format: functional; outline: as §1
[13] = test system: Pseudomonas aeruginosa; experiment: Antibacterial activity against polymyxin-resistant Pseudomonas aeruginosa clinical isolates assessed as growth inhibition by broth microdilution method
[14] = test system: Canis familiaris; experiment: fAUC in beagle dog at 20 mg/kg, iv bid administered as bolus dose for 7 days measured at 1 to 7 days; format: ADME, organism-based, Canis lupus familiaris; design: dose 20 mg/kg, route intravenous; conditions: in vivo
[15] = Fraction unbound in Wistar Han rat plasma; format: ADME, cell-free
[16] = Ratio of fAUC in ICR mouse neutropenic infection model to MIC for Pseudomonas aeruginosa assessed during measurement of exposure index required for 80%; format: functional
[17] = test system: Rattus norvegicus; experiment: Nephrotoxicity in Wistar Han rat assessed as incidence of necrotic kidney lesions at 4 to 8 mg/kg, iv bid administered as bolus dose for 7 days measured at 1 to 7 days by microscopic analysis; format: toxicity, organism-based; design: route intravenous; conditions: in vivo
Outline: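 Male Wistar Han IGS rats, 6–9 weeks old, received IV bolus twice daily (≥6 h apart) for 7 days at 0 (0.9% saline), 4 or 8 mg/kg/day. Necropsy was the day after the last dose. Kidneys were weighed and examined microscopically for proximal tubule epithelial degeneration/regeneration, graded minimal to severe. Incidence is given as animals with lesions over animals tested.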

[18] = Ratio of fAUC in ICR mouse neutropenic infection model to MIC for Pseudomonas aeruginosa assessed during measurement of statis parameter; format: functional
[19] = Ratio of fAUC in ICR mouse neutropenic infection model to MIC for Pseudomonas aeruginosa assessed during measurement of 1 log decrease parameter; format: functional
[20] = Ratio of fAUC in ICR mouse neutropenic infection model to MIC for Pseudomonas aeruginosa assessed during measurement of 50% of maximal efficacy; format: functional
[21] = test system: Pseudomonas aeruginosa; experiment: Antibacterial activity against polymyxin-sensitive Pseudomonas aeruginosa 1401 assessed as growth inhibition by broth microdilution method; format: functional; outline: as §2
[22] = test system: Acinetobacter baumannii; experiment: Antibacterial activity against polymyxin-sensitive Acinetobacter baumannii clinical isolate 3167 assessed as growth inhibition by broth microdilution method; format: functional
[23] = Plasma protein binding in ICR mouse neutropenic infection model; format: ADME, cell-free; conditions: read-out: PPB (converted)
[24] = test system: Acinetobacter baumannii; experiment: Antibacterial activity against polymyxin-resistant Acinetobacter baumannii clinical isolate 1649 assessed as growth inhibition by broth microdilution method; format: functional
[25] = test system: Rattus norvegicus; experiment: fAUC in Wistar Han rat at 8 mg/kg, iv bid administered as bolus dose for 7 days measured at 1 to 7 days; format: ADME, organism-based; design: dose 8 mg/kg, route intravenous; conditions: in vivo
[26] = Fraction unbound in beagle dog plasma; format: ADME, cell-free, Canis lupus familiaris
[27] = test system: Acinetobacter baumannii; experiment: Bactericidal activity against polymyxin-resistant Acinetobacter baumannii clinical isolate 1649; format: functional

CC(C)C[C@@H]1NC(=O)[C@@H](Cc2ccccc2)NC(=O)[C@H](CCN)NC(=O)[C@@H](NC(=O)[C@H](CN)NC(=O)[C@@H](NC(=O)[C@H](CCN)NC(=O)c2ccc(=O)n(-c3ccccc3)c2)[C@@H](C)O)CCNC(=O)[C@H]([C@@H](C)O)NC(=O)[C@H](CCN)NC(=O)[C@H](CCN)NC1=O
MIC [1]: 4 µg/mL | MIC50 [1]: 2 µg/mL | fAUC [2]: 20000 ng·h/mL | fAUC ratio [3]: 1.5 | MIC50 [4]: 1 µg/mL | MIC90 [4]: 2 µg/mL | fAUC [5]: 7200 ng·h/mL | fAUC [6]: 13000 ng·h/mL | MIC50 [7]: 0.5 µg/mL | MIC90 [7]: 1 µg/mL | fAUC [8]: 64000 ng·h/mL | MIC [9]: 0.5 µg/mL | CC50 at 24 h [10]: > 100 µM | Activity [11]: Toxic | MBC [12]: 8 µg/mL (≈ 6.42 µM) | MIC90 [13]: 8 µg/mL | fAUC [14]: 114000 ng·h/mL | fraction unbound [15]: 0.81 | fAUC/MIC [16]: 157.55 | Activity [17]: Non-toxic | fAUC/MIC [18]: 85.26 | fAUC/MIC [19]: 109.63 | fAUC/MIC [20]: 87.92 | MIC50 [21]: 1 µg/mL | MIC90 [21]: 2 µg/mL | MIC50 [22]: 2 µg/mL | MIC90 [22]: 2 µg/mL | fraction unbound [23]: 0.54 | MIC50 [24]: 4 µg/mL | MIC90 [24]: 16 µg/mL | fAUC [25]: 29000 ng·h/mL | fraction unbound [26]: 0.58 | MBC [27]: 2 µg/mL (≈ 1.6 µM)

CC(C)C[C@@H]1NC(=O)[C@@H](Cc2ccccc2)NC(=O)[C@H](CCN)NC(=O)[C@@H](NC(=O)[C@H](CCN)NC(=O)[C@@H](N)[C@@H](C)O)CCNC(=O)[C@H]([C@@H](C)O)NC(=O)[C@H](CCN)NC(=O)[C@H](CCN)NC1=O [POLYMYXIN B NONAPEPTIDE] (H-T[Dab][Dab][Dab][dF]L[Dab][Dab]T; lactam 3-C)
MIC [1]: > 64 µg/mL | MIC [4]: > 64 µg/mL | MIC [7]: > 64 µg/mL | CC50 at 24 h [10]: > 100 µM | MBC [12]: > 64 µg/mL | MIC [21]: > 64 µg/mL | MIC [22]: > 64 µg/mL | MIC [24]: > 64 µg/mL | MBC [27]: > 64 µg/mL

CC(C)C[C@@H]1NC(=O)[C@@H](Cc2ccccc2)NC(=O)[C@H](CCN)NC(=O)[C@@H](NC(=O)[C@H](CN)NC(=O)[C@@H](NC(=O)[C@H](CCN)NC(=O)c2ccnc(-c3ccccc3)c2)[C@@H](C)O)CCNC(=O)[C@H]([C@@H](C)O)NC(=O)[C@H](CCN)NC(=O)[C@H](CCN)NC1=O ({Isonicotinoyl(2-Ph)}-[Dab]T[Dap][Dab][Dab][dF]L[Dab][Dab]T; lactam 4-C)
MIC [1]: 2 µg/mL | MIC [4]: 0.125 µg/mL | MIC [7]: 0.25 µg/mL | CC50 at 24 h [10]: 82 µM | MBC [12]: 4 µg/mL (≈ 3.25 µM) | MIC [21]: 0.25 µg/mL | MIC [22]: 0.25 µg/mL | MIC [24]: 1 µg/mL | MBC [27]: 1 µg/mL (≈ 0.813 µM)

CC(C)C[C@@H]1NC(=O)[C@@H](Cc2ccccc2)NC(=O)[C@H](CCN)NC(=O)[C@@H](NC(=O)[C@H](CN)NC(=O)[C@@H](NC(=O)[C@H](CCN)NC(=O)c2ccc(-c3ccccc3)c(C#N)c2)[C@@H](C)O)CCNC(=O)[C@H]([C@@H](C)O)NC(=O)[C@H](CCN)NC(=O)[C@H](CCN)NC1=O (X8-[Dab]T[Dap][Dab][Dab][dF]L[Dab][Dab]T; lactam 4-C)
MIC [1]: 2 µg/mL | MIC [4]: 0.5 µg/mL | MIC [7]: 0.5 µg/mL | CC50 at 24 h [10]: 32 µM | MBC [12]: 4 µg/mL (≈ 3.19 µM) | MIC [21]: 1 µg/mL | MIC [22]: 0.25 µg/mL | MIC [24]: 1 µg/mL | MBC [27]: 1 µg/mL (≈ 0.797 µM)
